Measured values published in ChEMBL document CHEMBL1275477, “Discovery and characterization of QPT-1, the progenitor of a new class of bacterial topoisomerase inhibitors” (Antimicrob Agents Chemother, 2008).
Converted amounts (≈) assume the structure as drawn.

How the values were obtained:
Staphylococcus aureus [1] = assay: Antibacterial activity against quinoline pyrimidine trione-resistant Staphylococcus aureus ATCC 29213 by broth microdilution method; assay type: functional
In short: (§1)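 Broth microdilution MIC following National Committee for Clinical Laboratory Standards methods. Plasmid-borne GyrB in transformed S. aureus strains was overexpressed by adding 100 ng/ml doxycycline.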

[2] = test system: Staphylococcus epidermidis; assay: Antibacterial activity against methicillin and ciprofloxacin-resistant Staphylococcus epidermidis UC12084 by broth microdilution method; assay type: functional; in short: as §1
Enterococcus faecium = assay: Antibacterial activity against Enterococcus faecium UC12712 by broth microdilution method; assay type: functional; in short: as §1
[3] = Cmax in lethal systemic CF-1 mouse infection model at 20.3 mg/kg, po; assay type: ADME, organism-based; design: dose 20.3 mg/kg, route oral; details: in vivo
In short: (§2)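 Mouse pharmacokinetics: single dose in 0.2 ml, given orally (pH 4.5 acetate-buffered 20% DMSO–methylcellulose suspension) or intravenously (20% hydroxypropyl beta-cyclodextrin, pH 7 phosphate buffer). Plasma sampled to 480 min: iv at 0, 2, 15, 30, 60, 120, 240, 480 min; oral at 0, 20, 30, 60, 120, 240, 360, 480 min. Three mice per time point; mean concentration–time data analysed noncompartmentally.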

Staphylococcus aureus [4] = assay: Antibacterial activity against Staphylococcus aureus RN4220 by broth microdilution method; assay type: functional; in short: as §1
Staphylococcus aureus [5] = assay: Antibacterial activity against methicillin and ciprofloxacin-resistant Staphylococcus aureus UC12673 by broth microdilution method; assay type: functional; in short: as §1
Staphylococcus aureus [6] = assay: Antimicrobial activity against Staphylococcus aureus COL harboring gyrB V28A mutant gene by broth microdilution method; assay type: functional; in short: as §1
Staphylococcus aureus [7] = assay: Antibacterial activity against methicillin-resistant Staphylococcus aureus UC9213 in orally dosed lethal systemic CF-1 mouse infection model; assay type: functional; details: UC9213, po
In short: (§3)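 Lethal systemic infection in female CF-1 mice (20 g), infected intraperitoneally with enough bacteria to kill 90–100% of untreated mice. Thawed cultures were suspended in brain heart infusion broth with 4% (wt/vol) dried brewer's yeast. Drug given orally or subcutaneously at 1 and 5 h postinfection, at five or more dose levels, six mice per level. Survival followed for 1 week; ED50 by probit analysis.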

[8] = Volume of distribution at steady state in lethal systemic CF-1 mouse infection model at 21.6 mg/kg, iv; assay type: ADME, organism-based; design: dose 21.6 mg/kg, route intravenous; details: in vivo, read-out: Vdss
Staphylococcus aureus [9] = assay: Antibacterial activity against ciprofloxacin-resistant Staphylococcus aureus by broth microdilution method; assay type: functional; in short: as §1
Staphylococcus aureus [10] = assay: Antimicrobial activity against Staphylococcus aureus 286607-R1 by broth microdilution method; assay type: functional; in short: as §1
Staphylococcus aureus [11] = assay: Antibacterial activity against Staphylococcus aureus UC9218 by broth microdilution method in presence of 25% serum; assay type: functional; in short: as §1
Staphylococcus aureus [12] = assay: Antibacterial activity against Staphylococcus aureus ATCC 29213 by broth microdilution method; assay type: functional; in short: as §1
Staphylococcus aureus [13] = assay: Antimicrobial activity against Staphylococcus aureus USA200 harboring […] S84L and parC R400C mutant gene by broth microdilution method; assay type: functional; in short: as §1
Streptococcus pyogenes = assay: Antibacterial activity against Streptococcus pyogenes UC152 by broth microdilution method; assay type: functional; in short: as §1
Enterococcus faecalis = assay: Antibacterial activity against Enterococcus faecalis UC9217 by broth microdilution method; assay type: functional; in short: as §1
Escherichia coli [14] = assay: Antibacterial activity against tolC-deficient Escherichia coli UC31708 by broth microdilution method; assay type: functional; in short: as §1
Streptococcus pneumoniae [15] = assay: Antibacterial activity against Streptococcus pneumoniae UC9912 by broth microdilution method; assay type: functional; in short: as §1
Moraxella catarrhalis = assay: Antibacterial activity against Moraxella catarrhalis UC3067 by broth microdilution method; assay type: functional; in short: as §1
[16] = Tmax in lethal systemic CF-1 mouse infection model at 20.3 mg/kg, po; assay type: ADME, organism-based; design: dose 20.3 mg/kg, route oral; details: in vivo; in short: as §2
Escherichia coli [17] = assay: Antibacterial activity against acrAB-deficient Escherichia coli UC31701 by broth microdilution method; assay type: functional; in short: as §1
Staphylococcus aureus [18] = assay: Antibacterial activity against norA-deficient Staphylococcus aureus RN4220 by broth microdilution method; assay type: functional; in short: as §1
Staphylococcus aureus [19] = assay: Antimicrobial activity against Staphylococcus aureus MW2 harboring parC R400C mutant gene by broth microdilution method; assay type: functional; in short: as §1
Staphylococcus aureus [20] = assay: Antimicrobial activity against Staphylococcus aureus RN4220 expressing gyrB D437N mutant gene by broth microdilution method; assay type: functional; in short: as §1
[21] = Inhibition of human DNA topoisomerase 4 by gel electrophoresis
Staphylococcus aureus [22] = assay: Antibacterial activity against methicillin-susceptible Staphylococcus aureus by broth microdilution method; assay type: functional; in short: as §1
[23] = Inhibition of Escherichia coli DNA topoisomerase 4 by gel electrophoresis
Haemophilus influenzae [24] = assay: Antibacterial activity against Haemophilus influenzae UC30063 by broth microdilution method; assay type: functional; in short: as §1
[25] = Inhibition of Escherichia coli DNA gyrase by gel electrophoresis
Staphylococcus aureus [26] = assay: Antibacterial activity against methicillin-resistant Staphylococcus aureus UC9213 by broth microdilution method; assay type: functional; in short: as §1
[27] = Oral bioavailability in lethal systemic CF-1 mouse infection model at 20.3 mg/kg, po; assay type: ADME, organism-based; details: in vivo; in short: as §2
[28] = Half life in lethal systemic CF-1 mouse infection model at 20.3 mg/kg, po; assay type: ADME, organism-based; design: dose 20.3 mg/kg, route oral; details: in vivo; in short: as §2
Staphylococcus aureus [29] = assay: Antibacterial activity against ciprofloxacin-resistant Staphylococcus aureus ATCC 29213 by broth microdilution method; assay type: functional; in short: as §1
Streptococcus pneumoniae [30] = assay: Antibacterial activity against ciprofloxacin-resistant Streptococcus pneumoniae by broth microdilution method; assay type: functional; in short: as §1
Haemophilus influenzae [31] = assay: Antibacterial activity against acrAB-deficient Haemophilus influenzae 31809 by broth microdilution method; assay type: functional; in short: as §1
Escherichia coli [32] = assay: Antibacterial activity against Escherichia coli UC6674 by broth microdilution method; assay type: functional; in short: as §1
[33] = Clearance in lethal systemic CF-1 mouse infection model at 21.6 mg/kg, iv; assay type: ADME, organism-based; design: dose 21.6 mg/kg, route intravenous; details: in vivo; in short: as §2
Staphylococcus aureus [34] = assay: Antibacterial activity against Staphylococcus aureus UC9218 by broth microdilution method in presence of 50% serum; assay type: functional; in short: as §1
Streptococcus pneumoniae [35] = assay: Antibacterial activity against Streptococcus pneumoniae by broth microdilution method; assay type: functional; in short: as §1
Staphylococcus aureus [36] = assay: Antibacterial activity against methicillin-susceptible Staphylococcus aureus UC9218 by broth microdilution method; assay type: functional; in short: as §1
Staphylococcus aureus [37] = assay: Antimicrobial activity against Staphylococcus aureus 286607-R1 harboring wild type gyrB by broth microdilution method; assay type: functional; in short: as §1
[38] = AUC (0 to infinity) in lethal systemic CF-1 mouse infection model at 20.3 mg/kg, po; assay type: ADME, organism-based; design: dose 20.3 mg/kg, route oral, time infinity; details: in vivo; in short: as §2
[39] = Half life in lethal systemic CF-1 mouse infection model at 21.6 mg/kg, iv; assay type: ADME, organism-based; design: dose 21.6 mg/kg, route intravenous; details: in vivo; in short: as §2
Staphylococcus aureus [40] = assay: Antibacterial activity against methicillin-resistant Staphylococcus aureus by broth microdilution method; assay type: functional; in short: as §1
[41] = AUC (0 to infinity) in lethal systemic CF-1 mouse infection model at 21.6 mg/kg, iv; assay type: ADME, organism-based; design: time infinity, dose 21.6 mg/kg, route intravenous; details: in vivo; in short: as §2
Mus musculus = assay: Toxicity in lethal systemic CF-1 mouse infection model assessed as adverse effects at 200 mg/kg, po; assay type: organism-based; design: dose 200 mg/kg, route oral; details: in vivo
Streptococcus pneumoniae [42] = assay: Antibacterial activity against Streptococcus pneumoniae UC15142 by broth microdilution method; assay type: functional; in short: as §1
Staphylococcus aureus [43] = assay: Antimicrobial activity against methicillin-resistant Staphylococcus aureus SUAR 1015-01 harboring gyrA S84L, parC S80F and parE S189R mutant gene by broth microdilution method; assay type: functional; in short: as §1
Staphylococcus aureus [44] = assay: Antibacterial activity against methicillin-resistant Staphylococcus aureus UC9213 infected in subcutaneously dosed lethal systemic CF-1 mouse infection model; assay type: functional; details: UC9213, sc; in short: as §3
[45] = Cmax in lethal systemic CF-1 mouse infection model at 21.6 mg/kg, iv; assay type: ADME, organism-based; design: dose 21.6 mg/kg, route intravenous; details: in vivo; in short: as §2

Compound CC1CN2c3ccc([N+](=O)[O-])cc3CC3(C(=O)NC(=O)NC3=O)C2C(C)O1 (racemic) has an MIC (Staphylococcus aureus [1]) of 8 µg/mL (≈ 21.4 µM), an MIC [2] of 1 µg/mL (≈ 2.67 µM) and an MIC (Enterococcus faecium) of 8 µg/mL (≈ 21.4 µM). It also gave a Cmax [3] of 15700 ng/mL, an MIC (Staphylococcus aureus [4]) of 1 µg/mL (≈ 2.67 µM) and an MIC (Staphylococcus aureus [5]) of 1 µg/mL (≈ 2.67 µM). It also gave an MIC (Staphylococcus aureus [6]) of 1 µg/mL (≈ 2.67 µM), an ED50 (Staphylococcus aureus [7]) of 19.5 mg/kg and a Vd [8] of 0.623 L/kg. It also gave an MIC50 (Staphylococcus aureus [9]) of 1 µg/mL (≈ 2.67 µM), an MIC90 (Staphylococcus aureus [9]) of 1 µg/mL (≈ 2.67 µM) and an MIC (Staphylococcus aureus [10]) of 16 µg/mL (≈ 42.7 µM). For the same compound, the MIC (Staphylococcus aureus [11]) was 2 µg/mL, the MIC (Staphylococcus aureus [12]) was 1 µg/mL (≈ 2.67 µM) and the MIC (Staphylococcus aureus [13]) was 1 µg/mL (≈ 2.67 µM). For the same compound, the MIC (Streptococcus pyogenes) was 2 µg/mL (≈ 5.34 µM), the MIC (Enterococcus faecalis) was 4 µg/mL (≈ 10.7 µM) and the MIC (Escherichia coli [14]) was < 0.06 µg/mL. It also gave an MIC (Streptococcus pneumoniae [15]) of 4 µg/mL (≈ 10.7 µM), an MIC (Moraxella catarrhalis) of 2 µg/mL (≈ 5.34 µM) and a Tmax [16] of 1 h. The MIC (Escherichia coli [17]) was 0.125 µg/mL (≈ 0.334 µM), the MIC (Staphylococcus aureus [18]) was 1 µg/mL (≈ 2.67 µM) and the MIC (Staphylococcus aureus [19]) was 1 µg/mL (≈ 2.67 µM). It also gave an MIC (Staphylococcus aureus [20]) of 1 µg/mL (≈ 2.67 µM), an IC50 [21] of 200 µM and an MIC50 (Staphylococcus aureus [22]) of 1 µg/mL (≈ 2.67 µM). The MIC90 (Staphylococcus aureus [22]) was 1 µg/mL (≈ 2.67 µM), the IC50 [23] was 30 µM and the MIC (Haemophilus influenzae [24]) was 0.5 µg/mL (≈ 1.34 µM). It also gave an IC50 [25] of 9 µM, an MIC (Staphylococcus aureus [26]) of 1 µg/mL (≈ 2.67 µM) and a bioavailability [27] of 94.7%. It also gave a half-life [28] of 0.927 h, an MIC (Staphylococcus aureus [29]) of 1 µg/mL (≈ 2.67 µM) and an MIC50 (Streptococcus pneumoniae [30]) of 4 µg/mL (≈ 10.7 µM). For the same compound, the MIC90 (Streptococcus pneumoniae [30]) was 8 µg/mL (≈ 21.4 µM), the MIC (Haemophilus influenzae [31]) was < 0.06 µg/mL and the MIC (Escherichia coli [32]) was 4 µg/mL (≈ 10.7 µM). For the same compound, the clearance [33] was 11.6 mL/min/kg, the MIC (Staphylococcus aureus [34]) was 4 µg/mL and the MIC50 (Streptococcus pneumoniae [35]) was 4 µg/mL (≈ 10.7 µM). It also gave an MIC90 (Streptococcus pneumoniae [35]) of 8 µg/mL (≈ 21.4 µM), an MIC (Staphylococcus aureus [36]) of 1 µg/mL (≈ 2.67 µM) and an MIC (Staphylococcus aureus [37]) of 4 µg/mL (≈ 10.7 µM). For the same compound, the AUC(0-inf) [38] was 27600 ng·h/mL, the half-life [39] was 1.22 h and the MIC (Staphylococcus aureus [40]) was 1 µg/mL (≈ 2.67 µM). The MIC50 (Staphylococcus aureus [40]) was 1 µg/mL (≈ 2.67 µM), the MIC90 (Staphylococcus aureus [40]) was 2 µg/mL (≈ 5.34 µM) and the AUC(0-inf) [41] was 31000 ng·h/mL. For the same compound, the Activity (Mus musculus) was “Non-toxic”, the MIC (Streptococcus pneumoniae [42]) was 4 µg/mL (≈ 10.7 µM) and the MIC (Staphylococcus aureus [43]) was 0.5 µg/mL (≈ 1.34 µM). The ED50 (Staphylococcus aureus [44]) was 12.5 mg/kg and the Cmax [45] was 15700 ng/mL.
